Source: ChEMBL document CHEMBL1124792, “Synthesis and structure-activity relationships of 5-substituted 6,8-difluoroquinolones, including sparfloxacin, a new quinolone antibacterial agent with improved potency” (1990)
Converted amounts (≈) assume the structure as drawn.

Experiments:
Assay type in all cases: functional
Escherichia coli [1] = test: In vitro antibacterial activity against Escherichia coli NIHJ JC-2
In short: (§1)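 Two-fold agar dilution MIC on Mueller-Hinton agar (pH 7.4), following the Japan Society of Chemotherapy MIC Committee method. Inoculum was about 10⁶ CFU, and growth was read after 20 h at 37 °C. MIC is reported in µg/mL.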

Staphylococcus aureus [2] = test: In vitro antibacterial activity against Staphylococcus aureus 209P JC-1; in short: as §1
Pseudomonas aeruginosa [3] = test: In vitro antibacterial activity against Pseudomonas aeruginosa 12; in short: as §1
Enterobacter cloacae = test: In vitro antibacterial activity against Enterobacter cloacae 963
Serratia marcescens [4] = test: In vitro antibacterial activity against Serratia marcescence S-9; in short: as §1
Escherichia coli [5] = test: In vitro antibacterial activity against Escherichia coli P-5101; in short: as §1
Pseudomonas aeruginosa [6] = test: In vitro antibacterial activity against Pseudomonas aeruginosa IFO 3445; in short: as §1
Enterococcus faecalis = test: In vitro antibacterial activity against Streptococcus faecalis 2473; in short: as §1
Staphylococcus aureus [7] = test: In vitro antibacterial activity against Staphylococcus aureus 50774; in short: as §1
Mus musculus [8] = species on record: Mus musculus; test: Oral efficacy against Pseudomonas aeruginosa 12 on Systemic Infections in Mice
In short: (§2)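 Groups of at least 10 male Std-ddY mice (20 ± 2 g) were infected ip, with S. pyogenes A65 at 3×10^7 cells or P. aeruginosa 12 at 4×10^3 cells. Compounds were suspended in 0.2% sodium carboxymethylcellulose and given orally at 0 and 6 h postinfection. The result is reported as ED50 in mg/kg.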

[9] = tested on: Staphylococcus epidermidis; test: In vitro antibacterial activity against Streptococcus epidermis 8; in short: as §1
Moraxella bovis = test: In vitro antibacterial activity against glucose nonfermenter Moraxella bovis P-7101; in short: as §1
Mus musculus [10] = species on record: Mus musculus; test: Oral efficacy against Streptococcus pyogenes A65 on Systemic Infections in Mice; in short: as §2
Klebsiella pneumoniae = test: In vitro antibacterial activity against Klebsiella pneumoniae 13; in short: as §1
Streptococcus pyogenes = test: In vitro antibacterial activity against Streptococcus pyogenes A65; in short: as §1
Serratia marcescens [11] = test: In vitro antibacterial activity against Serratia marcescens S-9
In short: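 MIC (µg/mL) by 2-fold agar dilution on Mueller-Hinton agar (pH 7.4), following the Japan Society of Chemotherapy MIC Committee method. Inoculum of about 10⁶ CFU. Growth was read after 20 h at 37 °C.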

SMILES | MIC (Escherichia coli [1]) [µg/mL] | MIC (Staphylococcus aureus [2]) [µg/mL] | MIC (Pseudomonas aeruginosa [3]) [µg/mL] | other results
C[C@@H]1CN(c2c(F)c(N)c3c(=O)c(C(=O)O)cn(C4CC4)c3c2F)[C@@H](C)CN1 | 0.39 (≈ 0.994 µM) | 0.78 (≈ 1.99 µM) | 3.13 (≈ 7.98 µM) | 
C[C@@H]1CN(c2c(F)c(Cl)c3c(=O)c(C(=O)O)cn(C4CC4)c3c2F)C[C@H](C)N1 | 0.025 (≈ 0.0607 µM) | 0.2 (≈ 0.486 µM) | 0.78 (≈ 1.89 µM) | 
CC1(C)CN(c2c(F)c(N)c3c(=O)c(C(=O)O)cn(C4CC4)c3c2F)CCN1 | 0.025 (≈ 0.0637 µM) | 0.05 (≈ 0.127 µM) | 0.78 (≈ 1.99 µM) | 
C[C@@H]1CN(c2c(F)c(N)c3c(=O)c(C(=O)O)cn(C4CC4)c3c2F)CCN1 | 0.0125 (≈ 0.033 µM) | 0.05 (≈ 0.132 µM) | 0.2 (≈ 0.529 µM) | 
CN1CCN(c2c(F)c(OCc3ccccc3)c3c(=O)c(C(=O)O)cn(C4CC4)c3c2F)CC1 | 1.56 (≈ 3.32 µM) | 6.25 (≈ 13.3 µM) | 6.25 (≈ 13.3 µM) | 
CC1CN(c2c(F)c(O)c3c(=O)c(C(=O)O)cn(C4CC4)c3c2F)CCN1 (configuration not stated) | 0.025 (≈ 0.0659 µM) | 0.2 (≈ 0.527 µM) | 0.78 (≈ 2.06 µM) | MIC (Enterobacter cloacae): 0.05 µg/mL (≈ 0.132 µM); MIC (Serratia marcescens [4]): 0.1 µg/mL (≈ 0.264 µM); MIC (Escherichia coli [5]): 0.025 µg/mL (≈ 0.0659 µM); MIC (Pseudomonas aeruginosa [6]): 0.78 µg/mL (≈ 2.06 µM); MIC (Enterococcus faecalis): 1.56 µg/mL (≈ 4.11 µM); MIC (Staphylococcus aureus [7]): 0.2 µg/mL (≈ 0.527 µM); ED50 (Mus musculus [8]): 5.97 mg/kg; MIC [9]: 0.1 µg/mL (≈ 0.264 µM); MIC (Moraxella bovis): 1.56 µg/mL (≈ 4.11 µM); ED50 (Mus musculus [10]): 12.5 mg/kg; MIC (Klebsiella pneumoniae): 0.1 µg/mL (≈ 0.264 µM); MIC (Streptococcus pyogenes): 0.78 µg/mL (≈ 2.06 µM)
CN1CCN(c2c(F)c(S)c3c(=O)c(C(=O)O)cn(C4CC4)c3c2F)CC1 | 0.39 (≈ 0.986 µM) | 3.13 (≈ 7.92 µM) | 12.5 (≈ 31.6 µM) | 
C[C@H]1CN(c2c(F)c(N)c3c(=O)c(C(=O)O)cn(C4CC4)c3c2F)CCN1 | 0.0063 (≈ 0.0166 µM) | 0.025 (≈ 0.0661 µM) | 0.1 (≈ 0.264 µM) | MIC (Enterobacter cloacae): 0.0125 µg/mL (≈ 0.033 µM); MIC (Escherichia coli [5]): 0.0063 µg/mL (≈ 0.0166 µM); MIC (Pseudomonas aeruginosa [6]): 0.2 µg/mL (≈ 0.529 µM); MIC (Enterococcus faecalis): 0.39 µg/mL (≈ 1.03 µM); MIC (Staphylococcus aureus [7]): 0.025 µg/mL (≈ 0.0661 µM); ED50 (Mus musculus [8]): 0.84 mg/kg; MIC [9]: 0.025 µg/mL (≈ 0.0661 µM); MIC (Moraxella bovis): 0.2 µg/mL (≈ 0.529 µM); ED50 (Mus musculus [10]): 5.06 mg/kg; MIC (Klebsiella pneumoniae): 0.0125 µg/mL (≈ 0.033 µM); MIC (Serratia marcescens [11]): 0.05 µg/mL (≈ 0.132 µM); MIC (Streptococcus pyogenes): 0.2 µg/mL (≈ 0.529 µM)
CSc1c(F)c(N2CCN(C)CC2)c(F)c2c1c(=O)c(C(=O)O)cn2C1CC1 | 0.2 (≈ 0.488 µM) | 3.13 (≈ 7.64 µM) | 12.5 (≈ 30.5 µM) | 
CN1CCN(c2c(F)c(N(C)C)c3c(=O)c(C(=O)O)cn(C4CC4)c3c2F)CC1 | 3.13 (≈ 7.7 µM) | 25 (≈ 61.5 µM) | 50 (≈ 123 µM) | 
C[C@@H]1CN(c2c(F)c(O)c3c(=O)c(C(=O)O)cn(C4CC4)c3c2F)C[C@H](C)N1 | 0.025 (≈ 0.0636 µM) | 0.2 (≈ 0.508 µM) | 0.78 (≈ 1.98 µM) | 
CN1CCN(c2c(F)c(F)c3c(=O)c(C(=O)O)cn(C4CC4)c3c2F)CC1 | 0.05 (≈ 0.131 µM) | 0.39 (≈ 1.02 µM) | 0.78 (≈ 2.05 µM) | 
COc1c(F)c(N2CCN(C)CC2)c(F)c2c1c(=O)c(C(=O)O)cn2C1CC1 | 0.2 (≈ 0.508 µM) | 25 (≈ 63.6 µM) | 12.5 (≈ 31.8 µM) | 
CN1CCN(c2c(F)c(O)c3c(=O)c(C(=O)O)cn(C4CC4)c3c2F)CC1 | 0.05 (≈ 0.132 µM) | 0.2 (≈ 0.527 µM) | 0.78 (≈ 2.06 µM) | 
CNc1c(F)c(N2CCN(C)CC2)c(F)c2c1c(=O)c(C(=O)O)cn2C1CC1 | 0.1 (≈ 0.255 µM) | 0.78 (≈ 1.99 µM) | 1.56 (≈ 3.98 µM) | 
O=C(O)c1cn(C2CC2)c2c(F)c(N3CCNCC3)c(F)c(Cl)c2c1=O | 0.0125 (≈ 0.0326 µM) | 0.1 (≈ 0.261 µM) | 0.39 (≈ 1.02 µM) | 
CN(C)CCNc1c(F)c(N2CCN(C)CC2)c(F)c2c1c(=O)c(C(=O)O)cn2C1CC1 | 0.05 (≈ 0.111 µM) | 6.25 (≈ 13.9 µM) | 0.78 (≈ 1.74 µM) | 
COc1ccc(CSc2c(F)c(N3CCN(C)CC3)c(F)c3c2c(=O)c(C(=O)O)cn3C2CC2)cc1 | 12.5 (≈ 24.2 µM) | 100 (≈ 194 µM) | > 100 | 
CC1CN(c2c(F)c(Cl)c3c(=O)c(C(=O)O)cn(C4CC4)c3c2F)CCN1 (configuration not stated) | 0.0125 (≈ 0.0314 µM) | 0.1 (≈ 0.251 µM) | 0.39 (≈ 0.98 µM) | MIC (Enterobacter cloacae): 0.05 µg/mL (≈ 0.126 µM); MIC (Serratia marcescens [4]): 0.2 µg/mL (≈ 0.503 µM); MIC (Escherichia coli [5]): 0.0125 µg/mL (≈ 0.0314 µM); MIC (Pseudomonas aeruginosa [6]): 0.78 µg/mL (≈ 1.96 µM); MIC (Enterococcus faecalis): 0.78 µg/mL (≈ 1.96 µM); MIC (Staphylococcus aureus [7]): 0.1 µg/mL (≈ 0.251 µM); ED50 (Mus musculus [8]): 1.65 mg/kg; MIC [9]: 0.1 µg/mL (≈ 0.251 µM); MIC (Moraxella bovis): 1.56 µg/mL (≈ 3.92 µM); MIC (Klebsiella pneumoniae): 0.05 µg/mL (≈ 0.126 µM); MIC (Streptococcus pyogenes): 0.78 µg/mL (≈ 1.96 µM)
